Key:
[1] = target: T1, Opioid receptors; delta & kappa (Homo sapiens) (UniProt P41145+P41143); experiment: Selectivity ratio as ratio of Ki value towards kappa receptor to that of delta-1 receptor.; format: protein assay
[2] = target: Delta-type opioid receptor (Homo sapiens) (UniProt P41143); experiment: Selectivity ratio as ratio of ED50 value against delta-2 receptor to that delta-1 receptor after 1.5 administration.; format: functional, organism-based
Outline: (§1)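 Mice were pretreated icv with antagonist at 5 nmol. Antinociception from icv DPDPE (delta1) or DSLET (delta2) was measured 1.5 or 24 h later. ED50 ratio is pretreated ED50 over control ED50. Selectivity is the DSLET ED50 ratio divided by the DPDPE ED50 ratio.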

Mus musculus [3] = experiment: Tested in vivo for antagonistic activity against antinociceptive effect of icv-administered DSLET in mice at 24 hr; format: functional; outline: as §1
[4] = target: Kappa-type opioid receptor (Cavia porcellus) (UniProt P41144); experiment: Antagonistic activity against Opioid receptor kappa 1 in guinea pig ileum assay; format: functional, tissue-based
Sequence of Kappa-type opioid receptor (Cavia porcellus) (P41144 whole entry): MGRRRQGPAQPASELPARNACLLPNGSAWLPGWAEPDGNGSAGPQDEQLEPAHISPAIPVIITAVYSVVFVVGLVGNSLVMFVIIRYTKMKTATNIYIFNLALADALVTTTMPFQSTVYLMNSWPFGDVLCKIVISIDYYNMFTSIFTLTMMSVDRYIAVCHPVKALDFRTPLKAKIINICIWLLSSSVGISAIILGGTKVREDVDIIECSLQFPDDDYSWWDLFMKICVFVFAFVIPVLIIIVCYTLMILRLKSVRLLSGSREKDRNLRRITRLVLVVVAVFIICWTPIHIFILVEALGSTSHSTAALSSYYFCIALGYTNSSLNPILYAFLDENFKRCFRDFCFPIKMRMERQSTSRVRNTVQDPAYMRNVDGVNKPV
Outline: (§2)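 Electrically stimulated guinea pig ileum. Antagonist present at 100 nM during a 30 min incubation. Agonists were morphine (mu) and ethylketazocine (kappa). Antagonism was expressed as IC50 ratio: agonist IC50 with antagonist divided by control IC50.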

Mus musculus [5] = experiment: Tested in vivo for antagonistic activity against antinociceptive effect of icv-administered DSLET in mice at 1.5 hr; format: functional; outline: as §1
[6] = target: Delta-type opioid receptor (Mus musculus) (UniProt P32300); experiment: Antagonistic activity against opioid delta receptor in mouse vas deferens after 10 minutes. Preparation was washed (5x) with buffer after incubation with antagonist.; format: functional, tissue-based
Sequence of Delta-type opioid receptor (Mus musculus) (P32300 whole entry): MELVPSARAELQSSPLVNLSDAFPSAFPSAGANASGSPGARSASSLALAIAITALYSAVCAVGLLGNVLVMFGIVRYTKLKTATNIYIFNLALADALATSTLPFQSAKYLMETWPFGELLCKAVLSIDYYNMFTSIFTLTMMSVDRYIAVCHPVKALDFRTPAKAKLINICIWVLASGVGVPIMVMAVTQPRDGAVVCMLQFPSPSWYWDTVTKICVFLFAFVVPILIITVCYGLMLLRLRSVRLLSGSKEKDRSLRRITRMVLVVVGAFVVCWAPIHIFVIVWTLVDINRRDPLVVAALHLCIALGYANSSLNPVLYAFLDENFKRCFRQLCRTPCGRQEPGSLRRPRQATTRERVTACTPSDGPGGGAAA
Outline: (§3)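 Electrically stimulated mouse vas deferens with DADLE as the delta agonist. Antagonist at 100 nM was incubated for the stated time (10, 30 or 60 min). The preparation was then washed 5 times with buffer before agonist IC50 was measured. Result is the IC50 ratio, agonist IC50 with antagonist over control IC50.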

Mu-type opioid receptor = Mu-type opioid receptor (Cavia porcellus, UniProt P97266); experiment: Tested for binding affinity against mu opioid receptor using [3H]DAMGO as a radioligand in the guinea pig brain membranes.; format: cell membranes
Sequence of Mu-type opioid receptor (P97266 whole entry): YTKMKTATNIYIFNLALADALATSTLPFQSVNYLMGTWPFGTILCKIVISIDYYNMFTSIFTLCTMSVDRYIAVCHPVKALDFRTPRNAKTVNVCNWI
Outline: (§4)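 Radioligand competition in guinea pig brain membranes. Kappa sites were labelled with [3H]U69593 and mu sites with [3H]DAMGO. Delta1 sites used [3H]DPDPE and delta2 sites used [3H]DSLET, both in the presence of 100 nM unlabelled DAMGO. Results are reported as Ki.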

[7] = target: Delta-type opioid receptor (Homo sapiens) (UniProt P41143); experiment: Selectivity ratio as ratio of ED50 value against delta-2 receptor to that delta-1 receptor after hours of administration,; format: functional, organism-based; outline: as §1
[8] = target: Kappa-type opioid receptor (Cavia porcellus, UniProt P41144); experiment: Tested for binding affinity against Opioid receptor kappa 1 using [3H]U-69593 as a radioligand in the guinea pig brain membranes.; format: cell membranes; outline: as §4
Sequence of Kappa-type opioid receptor (P41144 whole entry): as the sequence (P41144 whole entry) above

[9] = target: Delta-type opioid receptor (Mus musculus) (UniProt P32300); experiment: Antagonistic activity against opioid delta receptor in mouse vas deferens after 30 min incubation. Preparation was washed (5x) with buffer after incubation with antagonist.; format: functional, tissue-based; outline: as §3
[10] = target: Mu-type opioid receptor (Cavia porcellus) (UniProt P97266); experiment: Antagonistic activity against Opioid receptor mu 1 in guinea pig ileum assay; format: functional, tissue-based; outline: as §2
Sequence of Mu-type opioid receptor (Cavia porcellus) (P97266 whole entry): as the sequence (P97266 whole entry) above

[11] = target: Delta-type opioid receptor (Mus musculus) (UniProt P32300); experiment: Antagonistic activity against opioid delta receptor in mouse vas deferens after 30 min. IC50 ratio determined without washing (prewash).; format: functional
Outline: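 Electrically stimulated mouse vas deferens with DADLE as the delta agonist. Antagonist at 100 nM was incubated for 30 min. Agonist IC50 was measured directly without washing. Result is the IC50 ratio versus control agonist IC50.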

Mus musculus [12] = experiment: Tested in vivo for antagonistic activity against antinociceptive effect of icv-administered DPDPE in mice at 24 hr; format: functional; outline: as §1
[13] = target: T2, Opioid receptors; mu & delta (Homo sapiens) (UniProt P41143+P35372); experiment: Selectivity ratio as the ratio of IC50 ratio of delta receptor to that of mu receptor.; format: functional
T2 sequence (P35372 whole entry, looked up): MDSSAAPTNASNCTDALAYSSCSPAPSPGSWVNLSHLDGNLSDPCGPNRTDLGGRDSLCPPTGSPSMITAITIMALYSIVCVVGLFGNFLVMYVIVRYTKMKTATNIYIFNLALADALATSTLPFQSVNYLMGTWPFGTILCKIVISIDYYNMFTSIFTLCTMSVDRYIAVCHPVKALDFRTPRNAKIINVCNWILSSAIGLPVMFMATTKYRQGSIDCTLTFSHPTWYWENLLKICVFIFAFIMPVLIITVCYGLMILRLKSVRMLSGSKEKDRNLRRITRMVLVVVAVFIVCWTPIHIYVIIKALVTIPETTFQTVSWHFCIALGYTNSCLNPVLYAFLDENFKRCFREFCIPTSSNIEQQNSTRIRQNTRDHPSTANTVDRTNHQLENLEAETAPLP
T2 sequence (P41143 whole entry, looked up): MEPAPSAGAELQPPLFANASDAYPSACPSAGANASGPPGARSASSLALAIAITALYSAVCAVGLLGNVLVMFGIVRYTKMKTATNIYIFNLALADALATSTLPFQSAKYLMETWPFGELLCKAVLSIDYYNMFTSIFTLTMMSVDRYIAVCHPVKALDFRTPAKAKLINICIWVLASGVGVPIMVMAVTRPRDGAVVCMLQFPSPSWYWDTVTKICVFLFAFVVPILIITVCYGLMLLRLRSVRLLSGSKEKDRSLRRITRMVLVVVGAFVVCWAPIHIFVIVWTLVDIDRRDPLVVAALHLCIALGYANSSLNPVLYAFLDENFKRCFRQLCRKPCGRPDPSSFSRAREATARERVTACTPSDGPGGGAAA
Outline: (§5)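 Each selectivity value is the delta IC50 ratio from mouse vas deferens (DADLE, 100 nM antagonist, 30 min) divided by the kappa (ethylketazocine) or mu (morphine) IC50 ratio from guinea pig ileum. A value of 1 was used wherever an IC50 ratio was below 1.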

[14] = target: T2, Opioid receptors; mu & delta (Homo sapiens); experiment: Selectivity ratio as ratio of Ki value towards mu receptor to that of delta-1 receptor.; format: protein assay
[15] = target: T1, Opioid receptors; delta & kappa (Homo sapiens); experiment: Selectivity ratio as the ratio of IC50 ratio of delta receptor to that of kappa receptor.; format: functional; outline: as §5
Mus musculus [16] = experiment: Tested in vivo for antagonistic activity against antinociceptive effect of icv-administered DPDPE in mice at 1.5 hr; format: functional; outline: as §1
[17] = target: Delta-type opioid receptor (Mus musculus) (UniProt P32300); experiment: Tested […] for antagonistic activity against opioid delta receptor in mice at incubation time of 60 minutes. Preparation was washed (5x) with buffer after incubation with antagonist.; format: functional

Sequence of Delta-type opioid receptor (Homo sapiens) (P41143 whole entry): as the sequence (P41143 whole entry, looked up) above
T1 sequence (P41143 whole entry, looked up): as above
T1 sequence (P41145 whole entry, looked up): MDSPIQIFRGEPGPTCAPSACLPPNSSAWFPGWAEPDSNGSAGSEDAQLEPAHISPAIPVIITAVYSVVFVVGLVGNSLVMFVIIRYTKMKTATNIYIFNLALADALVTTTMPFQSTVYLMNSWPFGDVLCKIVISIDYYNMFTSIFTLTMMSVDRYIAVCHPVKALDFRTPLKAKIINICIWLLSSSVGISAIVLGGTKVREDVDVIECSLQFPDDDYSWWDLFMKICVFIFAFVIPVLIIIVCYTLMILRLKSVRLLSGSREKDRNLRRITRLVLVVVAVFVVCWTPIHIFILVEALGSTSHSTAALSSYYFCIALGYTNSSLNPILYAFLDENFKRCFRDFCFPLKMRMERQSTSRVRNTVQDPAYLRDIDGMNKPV

Row | Structure (SMILES) | Selectivity [1] | Selectivity [2] | ED50 ratio (Mus musculus [3]) | IC50 ratio [4] | ED50 ratio (Mus musculus [5]) | IC50 ratio [6] | Ki (Mu-type opioid receptor) | Selectivity [7] | Ki [8] | IC50 ratio [9] | IC50 ratio [10] | IC50 ratio [11] | ED50 ratio (Mus musculus [12]) | Selectivity [13] | Selectivity [14] | Selectivity [15] | ED50 ratio (Mus musculus [16]) | IC50 ratio [17]
1 | Oc1ccc2c3c1O[C@H]1c4c(c5ccccc5n4Cc4ccc(N=C=S)cc4)C[C@@]4(O)C(C2)N(CC2CC2)CCC314 (some centres not stated) | 46 | 3.5 | 4.2 | 0.6 | 3.8 | 6.7 | 289 nM | 1.7 | 245 nM | 20 | 1.3 | 18 | 2.5 | 25 | 55 | 18 | 1.1 | 
2 | O=C(CBr)Nc1cccc(Cn2c3c(c4ccccc42)C[C@@]2(O)C4Cc5ccc(O)c6c5C2(CCN4CC2CC2)[C@H]3O6)c1 (some centres not stated) | 463 | 2.4 | 6.9 | 0.9 | 2.4 | 44 | 15.3 nM | 2.5 | 8.8 nM | 51 | 3.8 | 511 | 2.8 | 135 | 805 | 511 | 1 | 
3 | CC(=O)Nc1ccccc1Cn1c2c(c3ccccc31)C[C@@]1(O)C3Cc4ccc(O)c5c4C1(CCN3CC1CC1)[C@H]2O5 (some centres not stated) |  |  |  | 1.3 |  |  |  |  |  | 10 | 1.9 | 54 |  | 29 |  | 42 |  | 
4 | O=C(CBr)Nc1ccccc1Cn1c2c(c3ccccc31)C[C@@]1(O)C3Cc4ccc(O)c5c4C1(CCN3CC1CC1)[C@H]2O5 (some centres not stated) |  |  |  | 1.1 |  |  |  |  |  | 13 | 1.7 | 35 |  | 21 |  | 33 |  | 
5 | Oc1ccc2c3c1O[C@H]1c4c(c5ccccc5n4Cc4ccccc4)C[C@@]4(O)C(C2)N(CC2CC2)CCC314 (some centres not stated) |  | 3.2 | 11.1 | 0.4 | 3.2 |  |  | 7.4 |  |  | 1.6 | 208 | 1.5 | 131 |  | 208 | 1 | 
6 | CC(=O)Nc1cccc(Cn2c3c(c4ccccc42)C[C@@]2(O)C4Cc5ccc(O)c6c5C2(CCN4CC2CC2)[C@H]3O6)c1 (some centres not stated) |  |  |  | 0.9 |  | 16 |  |  |  | 18 | 5.3 | 33 |  | 31 |  | 31 |  | 
7 | O=C(CI)Nc1ccccc1Cn1c2c(c3ccccc31)C[C@@]1(O)C3Cc4ccc(O)c5c4C1(CCN3CC1CC1)[C@H]2O5 (some centres not stated) |  |  |  | 0.5 |  | 51.2 |  |  |  | 25.5 | 0.7 | 50.7 |  | 51 |  | 51 |  | 
8 | CC(=O)Nc1ccc(Cn2c3c(c4ccccc42)C[C@@]2(O)C4Cc5ccc(O)c6c5C2(CCN4CC2CC2)[C@H]3O6)cc1 (some centres not stated) |  |  |  | 0.2 |  | 1.6 |  |  |  | 3.1 | 0.9 | 31 |  | 31 |  | 31 |  | 7.1
9 | O=C(CBr)Nc1ccc(Cn2c3c(c4ccccc42)C[C@@]2(O)C4Cc5ccc(O)c6c5C2(CCN4CC2CC2)[C@H]3O6)cc1 (some centres not stated) |  |  |  | 0.9 |  | 3.6 |  |  |  | 12 | 0.7 | 30 |  | 30 |  | 30 |  | 1.4
10 | Oc1ccc2c3c1O[C@H]1c4c(c5ccccc5n4Cc4ccccc4N=C=S)C[C@@]4(O)C(C2)N(CC2CC2)CCC314 (some centres not stated) | 308 | 1.3 | 8.8 | 1.3 | 1.4 | 23 | 151 nM | 0.5 | 615 nM | 39 | 0.6 | 57 | 19.4 | 57 | 76 | 45 | 1.1 | 216
11 | Oc1ccc2c3c1O[C@H]1c4c(c5ccccc5n4Cc4cccc(N=C=S)c4)C[C@@]4(O)C(C2)N(CC2CC2)CCC314 (some centres not stated) | 5 | 1.7 | 4.1 | 1.2 | 1.9 |  | 66.2 nM | 1.2 | 104 nM |  | 0.8 |  | 3.5 |  | 16 |  | 1.1 | 

Reference: ChEMBL document CHEMBL1128299, “Electrophilic N-benzylnaltrindoles as delta opioid receptor-selective antagonists” (J Med Chem, 1995)
